A selection follows.
PGC1a acetyl up – raises PGC1a acetylation signal in U2OS cells; U2OS PGC1a acetylation AlphaScreen, overnight; activation, % at 15.6 µM; 350,000 compounds, 0.21% hits; AID 651723;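 active = every replicate reaching activation of at least 50%, whatever the mean replicate activation; inconclusive = replicates that disagree or another doubt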;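 note: hits raise the AlphaScreen acetylation signal above neutral controls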
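System: Flag-PGC1a/GCN5 U2OS cells | Quantity: 7000 cells/well | Times: Overnight compound treatment, 37 °C | Measured by: AlphaScreen proximity luminescence, anti-acetyl-lysine antibody | Dosing: One concentration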
G6PC hep suppr – PGC-1a acetylation activator altering hepatocyte G6PC expression; shares compounds with PGC1a acetyl up; primary mouse hepatocytes, G6PC mRNA qPCR, forskolin; G6PC suppression (normalized activity, % of positive control; higher = more suppression), % at 26 µM; 240 tested, under 10 active;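 active = dose curves showing G6PC suppression whose half-maximal dose is at most twice the top valid dose; inconclusive = flat curves with moderate negative activity, or unreliable fits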;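 note: G6PC expression relative to GAPDH housekeeping gene as delta delta Ct; 0% = median of neutral control wells and 100% = median of positive control wells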
Hep PCK1 suppr – PGC-1a acetylation activators affecting PCK1 expression in hepatocytes. shares compounds with PGC1a acetyl up. primary mouse hepatocytes, PCK1 mRNA qPCR, forskolin-stimulated. PCK1 expression decrease, unspecified at 26 µM. 230 tested, under 10 active;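 active = compounds lowering PCK1 expression whose fitted half-maximal concentration is at most twice the top tested dose; inconclusive = flat fit with moderate opposite-direction effect, or poor fit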;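 note: values are delta delta Ct of PCK1 relative to GAPDH; higher delta delta Ct means lower PCK1 expression so positive values indicate hits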
PGC1a hep suppr – PGC-1a acetylation activator altering hepatocyte PGC-1a expression | shares compounds with PGC1a acetyl up | primary mouse hepatocytes, PGC-1a mRNA qPCR, forskolin; top dose 26 µM | max activity (PGC-1a expression decrease), % | 240 tested, under 10 active | AID 743467;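 active = compound lowering PGC-1a expression with fitted half-maximal concentration at most twice its top tested dose; inconclusive = flat curve with moderate opposite-direction effect, or poor fit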;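 note: 0% = neutral control wells median and 100% = positive control wells median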
* hit, by the source's call; i = inactive; u = inconclusive; x = not tested or not shown; [ ] = remark or other dose.

SMILES	PGC1a acetyl up	G6PC hep suppr	Hep PCK1 suppr	PGC1a hep suppr
O=S(=O)(c1cnccc1N1CCN(/N=C/c2ccccc2)CC1)N1CCCCC1	-57	x	x	x
CC(C)(C)OC(=O)NCCc1nnc(SCc2ccc(Cl)cc2)o1	-41	x	x	x
O=C(CSc1nc2ccccc2c(=O)n1CC1CCCO1)N1CCN(c2ccccc2)CC1 (stereo unspecified)	-42	x	x	x
Cc1cc(C)c2nc(N(CCCN(C)C)C(=O)c3ccc(S(=O)(=O)N4CCCCCC4)cc3)sc2c1	64*	i	183	41
CNC[C@@H]1OCCCC[C@H](C)Oc2ccc(NS(=O)(=O)c3cccs3)cc2C(=O)N([C@H](C)CO)C[C@@H]1C	-59	x	x	x
CC(=O)Nc1nonc1-c1nc2ccccc2n1Cc1ccccc1	61*	-7	11	u
CC(C(=O)N1CCc2ccccc2C1)N(c1ccccc1)S(C)(=O)=O (stereo unspecified)	-51	x	x	x
O=S(=O)(c1ccc(Cl)cc1)N1[C@@H]2CNC[C@H]1C2c1ccc(-c2cccc(F)c2)cc1 (stereo partly specified)	80*	10	47	110
O=C(C[C@H]1CC[C@@H](NC(=O)c2ccccc2)[C@H](CO)O1)Nc1ccc(-c2ccccc2)cc1	-44	x	x	x
COC(=O)c1cc2ccsc2n1CC(=O)Nc1cc(Cl)ccc1OC	59*	24	314	119
Cc1ccccc1Nc1ncnc2c1cnn2-c1ccccc1	-63	x	x	x
CCN1CCN(c2ncc(C(=O)Nc3cc(Cl)ccc3OC)c3ccccc23)CC1	-93	272[8 µM]	u	110
O=c1[nH]nc(-c2ccc(NCCCO)c([N+](=O)[O-])c2)c2ccccc12	-59	x	x	x
C=CCNC(=O)c1ccc(CN2CCC(Cc3ccccc3)CC2)cc1	-48	x	x	x
Cc1noc(C)c1NC(=O)N(C)C[C@H]1Oc2c(NC(=O)c3nc4ccccc4s3)cccc2C(=O)N([C@H](C)CO)C[C@H]1C	-54	x	x	x
Cc1noc(C)c1NC(=O)Nc1ccc2c(c1)C(=O)N([C@H](C)CO)C[C@@H](C)[C@@H](CN(C)S(=O)(=O)c1ccc(F)cc1)OCCCC[C@@H](C)O2	-42	x	x	x
COc1cc(CN2CCC(C(=O)NCCC(C)C)CC2)ccc1OCc1ccccc1	u	909	178	56
COc1ccc(Nc2ccnc3ccccc23)cc1	-51	x	x	x
CCCN(C)C[C@H]1Oc2cc(C#Cc3ccc(OC)cc3)ccc2S(=O)(=O)N([C@@H](C)CO)C[C@H]1C	-49	x	x	x
CCOc1ccc(NC(=O)CN2CCC(n3cnc4cc(F)ccc43)CC2)cc1	67*	x	x	x
Cn1c(=O)c2cc(S(=O)(=O)NCCC(=O)NCc3ccccc3Cl)ccc2n(C)c1=O	-47	x	x	x
COc1ccc(N(C(=O)c2snc(C(N)=O)c2N)C(C(=O)NC2CCCCC2)c2ccc(F)cc2)c(OC)c1 (stereo unspecified)	u	-20[8 µM]	119	72
O=C(Cn1cnc2c(nnn2Cc2ccc(Cl)cc2)c1=O)c1ccccc1	-50	x	x	x
CCn1cnc2cc(NCc3ccc(N(C)C)cc3)ccc21	-40	243	x	u
Cc1ccc(-c2cc(C(=O)N3CCOCC3)c3ccccc3n2)o1	-45	x	x	x
SMILES	PGC1a acetyl up	G6PC hep suppr	Hep PCK1 suppr	PGC1a hep suppr
O=C(Nc1ccc(-c2cn3c(n2)SCC3)cc1)c1ccc2ccccc2n1	-40	x	x	x
C[C@@H]1CN([C@H](C)CO)C(=O)c2c(c3ccccc3n2C)-c2ccccc2CO[C@@H]1CN(C)C(=O)Nc1cccc(C(F)(F)F)c1	68*	112	196	157
S=c1nc[nH]c2c1cnn2Cc1ccccc1	-45	x	x	x
C[C@@]12C(=O)OC(=O)[C@]1(C)C1CCC2O1	-47	x	x	x
COc1cccc(S(=O)(=O)N(C)C[C@@H]2Oc3cc(C4=CCCC4)ccc3S(=O)(=O)N([C@H](C)CO)C[C@@H]2C)c1	59*	x	x	x
COc1ccc(OC)c(NC(=O)CSc2nnc(-c3cccnc3)s2)c1	85*	-9	-11	55
CN(C)C(=S)Nc1ccc(Br)c(Cl)c1	-52	x	x	x
Cc1ccc(S(=O)(=O)C(C#N)c2nc3ccccc3nc2N2CCCC2)cc1 (stereo unspecified)	-50	x	x	x
O=C(Nc1nc2cc3c(cc2s1)OCCO3)c1ccncc1	-62	x	x	x
CCN(C(=O)COC(=O)/C=C/c1cccc(Cl)c1)c1c(N)n(Cc2ccccc2)c(=O)[nH]c1=O	-42	x	x	x
CC1CCCC(C)N1C(=S)NCc1ccco1 (stereo unspecified)	-47	x	x	x
CCO[C@H]1OC(C(=O)Nc2ccccc2)=C[C@@H](c2csc3ccccc23)[C@@H]1CCCO	-54	x	x	x
COc1cc(NC(=O)NCc2ccco2)ccc1-c1ccc(NC(=O)NCc2ccco2)cc1OC	-48	x	x	x
COc1cccc(NC(=O)N2CCN(c3cccc(C)c3)C(C)C2)c1 (stereo unspecified)	-45	x	x	x
Cc1cccc(NC(=O)CNC(=O)Cn2ncc(Cl)c(Cl)c2=O)c1C	-51	x	x	x
CS(=O)(=O)c1nc(-c2ccccc2)cc(C(F)(F)F)n1	-64	x	x	x
C=CCNC(=O)CC1Nc2c3ccccc3nc(=S)n2C1=O (stereo unspecified)	-41	x	x	x
O=C(NC1CCCN(Cc2ccc(Cl)cc2)C1)c1ccccc1C(F)(F)F (stereo unspecified)	-47	x	x	x
COc1cc(C)c(CN2CCN(S(=O)(=O)c3ccc(Cl)s3)CC2)cc1OC	79*	66	91	u
CCC1NC(=S)N(C2CCCCC2)C1=O (stereo unspecified)	-55	x	x	x
COC(=O)c1cccc(NC(=O)CSc2nnc(C)n2C)c1	-47	x	x	x
COc1ccc(Cl)cc1NC(=O)CN1CCC(n2nnc3cc(C)ccc32)CC1	-51	x	x	x
C[C@H](CO)N1C[C@H](C)[C@H](CN(C)Cc2ccc(C(=O)Nc3ccccc3N)cc2)Oc2c(NC(=O)c3ccncc3)cccc2C1=O	-52	x	x	x
COc1ccc(-c2cnc3c(c2)C(=O)N([C@H](C)CO)C[C@@H](C)[C@@H](CN(C)C(=O)Nc2c(C)noc2C)O3)cc1	-43	x	x	x
O=C(N=Nc1c(O)[nH]c2ccccc12)c1cc(-c2cccs2)[nH]n1	-48	x	x	x
SMILES	PGC1a acetyl up	G6PC hep suppr	Hep PCK1 suppr	PGC1a hep suppr
OC(c1cc(-c2ccc(Cl)cc2)nc2ccccc12)C1CCCCN1 (stereo unspecified)	u	213	45	37
Cc1nc(N2CCN(S(=O)(=O)c3ccc(F)cc3)CC2)c2c(-c3cccs3)csc2n1	83*	307	369	176
Cc1ccc(Nc2nc(-c3c(C)nc4ncccn34)cs2)cc1	80*	x	x	x
NC(=O)C1CCCc2c1[nH]c1ccc(Cl)cc21 (stereo unspecified)	x	1	-3	11
CC12CCC(C1)C(C)(C)C2NS(=O)(=O)c1ccc(F)cc1 (stereo unspecified)	u	19	x	u
CCc1oc2c(C)c(O)ccc2c(=O)c1-c1ccc2ccccc2n1	-49	x	x	x
COC(=O)C[C@@H]1C[C@H]2c3cc(NC(=O)Nc4ccc(C(F)(F)F)cc4)ccc3O[C@H]2[C@H](CO)O1	u	6[23.5 µM]	-9.5[23.5 µM]	25
O=C(CN1CCC(n2nnc3ccccc32)CC1)NCc1cccs1	192*	-15	-22	33
O=c1cc(CSc2ccccn2)[nH]c(=O)[nH]1	-44	x	x	x
Cc1cc(-c2c(C)[nH]n(-c3ccc(Cl)cc3)c2=O)n(-c2ccccc2)n1	-42	x	x	x
CCN(CC)S(=O)(=O)c1ccc(C(=O)N(c2ccccc2)C2C=CS(=O)(=O)C2)cc1 (stereo unspecified)	-46	x	x	x
CC(=O)c1ccc(OCC(=O)OCC(=O)Nc2sccc2C(N)=O)cc1	56*	9	17[8 µM]	58
CCN(CC)CC#CCOC(c1ccccc1)c1ccccc1	-44	x	x	x
